# Sampled rows, rich in hits. Any-hit rate of the full collection: about 4.3%.
# UBC13 polyUb: blocks human UBC13 polyubiquitin chain formation | inhibition, % at 20 µM | AID 485273 | TR-FRET | actives 0.47% (n = 330,000) | P61088; in the data active means inhibition above about 45%, passing the limit was not always enough
# Target sequence (P61088 whole entry, looked up): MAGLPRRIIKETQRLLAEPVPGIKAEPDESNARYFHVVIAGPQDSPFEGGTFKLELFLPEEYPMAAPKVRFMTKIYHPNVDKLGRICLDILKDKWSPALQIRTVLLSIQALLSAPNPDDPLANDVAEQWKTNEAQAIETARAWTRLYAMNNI
# ALR H2O2 inh: blocks human ALR sulfhydryl oxidase activity; P55789; purified ALR, DTT oxidation, H2O2 HRP-luminol luminescence; inhibition, % (test concentration not listed); actives 3.8% (n = 290,000); AID 485317;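 active means mean replicate inhibition above about 79%, with every replicate also reaching it, limit read from the data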
# UBC9 SUMO inh: blocks human SUMOylation mediated by UBC9; P63279; inhibition, % at 35 µM; HTRF SUMOylation assay, SAE1/SAE2 + UBC9, in vitro; actives 0.36% (n = 290,000); AID 2006; in the data active means inhibition above about 50%, passing the limit was not always enough
# Target sequence (P63279 whole entry, looked up): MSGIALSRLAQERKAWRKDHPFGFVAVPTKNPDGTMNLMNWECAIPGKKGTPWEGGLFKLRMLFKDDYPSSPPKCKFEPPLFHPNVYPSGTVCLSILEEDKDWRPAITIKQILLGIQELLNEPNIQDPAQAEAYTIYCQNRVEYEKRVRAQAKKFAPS
# PREPL inhibitor: inhibitors of human prolyl oligopeptidase-like enzyme PREPL. AID 2751. actives 0.68% (n = 320,000). inhibition, % at 5.96 µM. Q4J6C6. recombinant PREPL, fluorescence polarization activity-based probe; in the data active means inhibition above about 43%;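 further: 0% = enzyme with DMSO and 100% = wells lacking enzyme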
# RBBP9 inhibitor: human RBBP9 hydrolase inhibition; recombinant RBBP9, FP-Rh probe fluorescence polarization; inhibition, % at 7.94 µM; actives 0.2% (n = 220,000); O75884; AID 1515;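 active means inhibition above the campaign mean of all tested compounds plus 3 SD, cut at about 14% in these data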;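 further: plate controls were DMSO wells with RBBP9 for no effect and wells lacking RBBP9 protein for full effect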
#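 Test system: recombinant human RBBP9. Quantity: 2.5 µM RBBP9 dispensing solution, before mixing. Detection: FP readout at 525/598 nm. Reagent: Serine-hydrolase probe FP-Rh, 375 nM pre-mixing. Measure: % inhibition. Control set: DMSO-treated enzyme wells and wells lacking RBBP9. Buffer or medium: Tris-NaCl-Pluronic buffer, pH 8.0. Times: preincubation 30 min plus labeling 45 min at 25 °C.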
# Rin1-Abl PPI inh: human Rin1-Abl interaction inhibition; actives 0.4% (n = 360,000); P00519+Q13671; inhibition, % at 7.35 µM; AID 588664; TR-FRET Rin1/Abl binding, biochemical; in the data active means inhibition above about 5%, passing the limit was not always enough
# * = called active by the depositor; x = not tested or not shown.
SMILES,UBC13 polyUb,ALR H2O2 inh,UBC9 SUMO inh,PREPL inhibitor,RBBP9 inhibitor,Rin1-Abl PPI inh
Cc1cccc(N2CCN(C(=O)c3cn4ccccc4n3)CC2C)c1 (centres undefined),-3,83*,7,7,1,0
O=C(CSc1nnc(-c2ccc3c(c2)OCO3)n1-c1ccccc1)c1ccc(Cl)cc1,0,10,-7,-1,4,-1
COc1ccc(C2NC(=O)c3ccccc3O2)cc1 (centres undefined),3,-8,-14,3,x,3
CCN(CC)C(=O)[C@H]1C[C@H](CC(=O)NCc2ccc(OC)c(OC)c2)C(=O)N2CCc3c([nH]c4ccc(Cl)cc34)[C@]12C,x,x,x,x,x,1
CCOc1ccc(OCCn2c(=S)[nH]c3c(N)ncnc32)cc1,-6,91*,0,-6,-8,-3
N#Cc1cccc(NC(=O)c2cc(C3CCCCN3C(=O)CCCc3ccccc3)on2)c1 (centres undefined),x,x,x,x,x,-3
COc1ccc(OC(=O)COc2ccc(C)cc2)cc1,7,6,8,-7,6,2
COc1cc(C(=O)C(=O)c2ccc(O)c(OC)c2)ccc1O,-15,100*,2,-7,-6,4
COc1cc2c(cc1OC)CN(c1ccc([N+](=O)[O-])cc1C#N)CC2,-10,87*,9,25,-38,-2
COc1cc(CCC(=O)Nc2ccc(S(=O)(=O)NC3=NCCCCC3)cc2)cc(OC)c1OC,0,-11,20,6,3,5
CCNc1nc(-c2cc(C)n(Cc3ccco3)c2C)cs1,-8,-15,56*,20,7,2
Cc1sccc1C1C(C#N)=C(N)SC(N)=C1C#N,13,25,4,10,-2,x
O=C(O)CCC(=O)Nc1ccc2c(c1)Cc1cc(NC(=O)CCC(=O)O)ccc1-2,-4,99*,-8,0,x,1
CC1(C)Oc2cc3oc(=O)ccc3c3c2C2C1CCC(C)(O3)C2O (centres undefined),x,x,x,x,x,-1
C/C(=N\N=C(/C)c1cccc(N)c1)c1cccc(N)c1,1,-20,x,8,x,-2
CCOC(=O)C1CCN(c2nc(C)cc(C)c2C#N)CC1,2,x,1,-1,0,2
COc1cc2c3nnc(-c4ccc(F)cc4)c-3cn(Cc3cccc(C)c3)c2cc1OC,79*,x,32,-42,-9,-8
O=C(CSc1nc2c(cnn2-c2cccc(Cl)c2)c(=O)[nH]1)NCCC1=CCCCC1,-12,29,x,-1,x,4
COC(=O)c1ccc(CSc2nc3ccccc3c(=O)n2Cc2ccco2)o1,16,94*,-12,8,-7,2
CN(Cc1ccc(Cl)cc1)C(=O)CNC(=O)C12CC3CC(CC(C3)C1)C2,6,-22,x,3,x,1
OC(c1cccc(Cl)c1)c1ncc(-c2ccc(C(F)(F)F)cc2)[nH]1 (centres undefined),x,x,x,x,x,4
CCOc1cc(/C=C2\SC(=S)N(NS(=O)(=O)c3ccccc3)C2=O)ccc1O,-69,99*,3,-153,x,-1
CCOC(=O)c1c(C)nc(C)c(C(=O)OCC)c1-c1ccco1,17,1,8,-4,-7,-3
O=S(=O)(/C=C/c1ccccc1)Nc1ccc(N2CCOCC2)cc1,-10,95*,27,21,2,-1
Cc1ccccc1NC(=O)CSc1nc(O)cc(=O)n1C,4,99*,-12,6,-4,-2
SMILES,UBC13 polyUb,ALR H2O2 inh,UBC9 SUMO inh,PREPL inhibitor,RBBP9 inhibitor,Rin1-Abl PPI inh
COC(=O)CCC(=O)OC1(C)C(=O)C=C2C=C(C3CC3)N(CCCCO)C=C2C1=O (centres undefined),-51,x,8,7,x,-5
O=C(O)COc1ccc(/C=N/NC(=O)/C(=C/C=C/c2ccccc2)NC(=O)c2ccccc2)cc1,-42,x,10,0,x,0
CNc1nnc(CSc2nc3ccccc3s2)s1,-1,99*,3,0,2,-2
CCn1c(-c2ccccc2)c[nH]c1=S,4,99*,8,1,-6,-1
Cc1nn(CC(=O)N2CCN(c3ccccc3)CC2)c(=O)c2cccn12,-5,-16,-8,3,x,-2
C/C(=C\c1ccccc1)C(=O)Nc1ccc(S(=O)(=O)Nc2ncccn2)cc1,-3,3,10,8,-3,2

# Screens: PubChem, several laboratories
